Usually IC50 stands for the point on the concentration scale where inhibition reaches its midpoint. Broadly, the EC50 is the midpoint of the concentration-response curve.

In data set [1] the target is Inosine-5'-monophosphate dehydrogenase 2 (Homo sapiens, UniProt P12268). Briefly: Inhibition of human IMPDH2.
The target of data set [2] is T1, Inosine-5'-monophosphate dehydrogenase (Cryptosporidium parvum, UniProt Q8T6T2).
T1 sequence (Q8T6T2 whole entry): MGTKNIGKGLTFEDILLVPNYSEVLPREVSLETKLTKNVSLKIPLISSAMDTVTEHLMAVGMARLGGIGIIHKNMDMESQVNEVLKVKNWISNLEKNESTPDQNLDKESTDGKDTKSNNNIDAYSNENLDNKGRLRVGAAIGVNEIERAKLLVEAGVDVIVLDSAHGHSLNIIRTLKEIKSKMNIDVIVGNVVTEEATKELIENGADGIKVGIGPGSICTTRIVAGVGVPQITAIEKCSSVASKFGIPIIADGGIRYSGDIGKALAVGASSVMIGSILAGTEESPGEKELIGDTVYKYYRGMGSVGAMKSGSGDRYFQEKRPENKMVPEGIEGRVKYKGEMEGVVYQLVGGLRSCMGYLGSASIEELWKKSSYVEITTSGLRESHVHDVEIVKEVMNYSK
Description: Inhibition of Cryptosporidium parvum N-terminal His6-tagged IMPDH-mediated NADH production expressed in Escherichia coli BL21(DE3) preincubated for 5 mins prior to substrate addition by fluorescence assay in presence of BSA. In a few lines: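 Same CpIMPDH fluorescence assay (10 nM enzyme, 300 μM NAD, 150 μM IMP, pH 8.0 Tris buffer, 25 °C, 5 min inhibitor preincubation), run with 0.05% fatty-acid-free BSA added to gauge nonspecific protein binding. Quadruplicate points; IC50 averaged over three determinations.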

Data set [3] has as its target T1, Inosine-5'-monophosphate dehydrogenase. Description: Inhibition of Cryptosporidium parvum N-terminal His6-tagged IMPDH-mediated NADH production expressed in Escherichia coli BL21(DE3) preincubated for 5 mins prior to substrate addition by fluorescence assay.
For data set [4], the target named is T2, Inosine-5'-monophosphate dehydrogenase (Cryptosporidium parvum) (UniProt Q8T6T2).
T2 sequence (whole entry): T1 sequence (Q8T6T2 whole entry)

The target of data set [5] is T2, Inosine-5'-monophosphate dehydrogenase (Cryptosporidium parvum). The source holds these as a separate data set.
In data set [6] the test system is Toxoplasma gondii. Briefly: Antiparasitic activity against transgenic Toxoplasma gondii expressing Cryptosporidium parvum IMPDH. It counts as functional, organism-based. In a few lines: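 Engineered T. gondii strain that depends on CpIMPDH for guanine nucleotide synthesis, run alongside the wild-type RH strain, whose native eukaryotic IMPDH also gauges host-cell cytotoxicity. Antiparasitic EC50 is the average of three independent determinations unless otherwise stated, with some values from two determinations.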

Data set [7] concerns Toxoplasma gondii. Description: Selectivity ratio of EC50 for wild-type Toxoplasma gondii to EC50 for Toxoplasma gondii expressing Cryptosporidium parvum IMPDH. It counts as functional.
A short description of data set [8]: Cytotoxicity against African green monkey COS cells after 3 days by Alamar blue assay. It counts as cell-based. The following applies: chlorocebus aethiops, read-out: LD50. In a few lines:
(§1)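 Tested in parallel against HeLa, HEK293, COS and CHO cells. Viability was read as metabolic activity by alamarBlue and expressed as LD50.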

Data set [9] is described as follows: Cytotoxicity against CHO cells after 3 days by Alamar blue assay. It counts as cell-based, Cricetulus griseus. Conditions: chinese hamster, read-out: LD50. In a few lines: as §1
Data set [10] in a line: Cytotoxicity against human HEK293 cells after 3 days by Alamar blue assay. It counts as cell-based. Conditions: read-out: LD50. In a few lines: as §1
A general note: Resazurin is reduced to fluorescent resorufin, in cell work by metabolically active cells.

A short description of data set [11]: Cytotoxicity against human HeLa cells after 3 days by Alamar blue assay. It counts as cell-based. The following applies: read-out: LD50. In a few lines: as §1
The subject of data set [12] is Toxoplasma gondii. Briefly: Antiparasitic activity against wild-type Toxoplasma gondii expressing eukaryotic IMPDH. It counts as functional, organism-based.
The subject of data set [13] is Liver. Briefly: Half life in mouse liver microsomes by LC/MS/MS analysis. It counts as ADME, Microsome. In a few lines: (§2)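 Incubation with mouse liver microsomes at 37 °C, with and without NADPH. Percent of compound remaining measured at several time points; half-life from a fit to first-order decay.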
Data set [14] concerns Liver. Description: Half life in mouse liver microsomes by LC/MS/MS analysis in presence of NADPH. It counts as ADME, Microsome. In a few lines: as §2
(Liver microsomes are vesicles of endoplasmic reticulum, rich in cytochrome P450 enzymes.)

On to `C[C@H](Oc1cccc(Cl)c1Cl)C(=O)Nc1cc(Cl)c2oc(-c3ccncc3)nc2c1`, for which the values for the IC50 in data set [1], in data set [2] and in data set [3] were greater than 5 µM, 0.6 µM and 0.24 µM, respectively. Besides, the Kis in data set [4] stood at 150 nM; in data set [5] it was 210 nM.
`CC(Oc1ccc(Cl)cc1Cl)C(=O)Nc1ccc2oc(-c3ccncc3)nc2c1` (stereo not given): a half-maximal effect in data set [6] (EC50) was put at 0.65 µM. Besides, the IC50 in data set [1] was greater than 5 µM; in data set [2], 0.12 µM; in data set [3], 0.044 µM. Further, the figures for the Kis in [4] and in [5] were 33 nM and 58 nM, respectively.
With `C[C@H](Oc1cccc(Cl)c1Cl)C(=O)Nc1ccc2nc(-c3ccncc3)oc2c1`, in [7], the “Ratio EC50” value stood at 150. In addition, the CC50 at 72 h in [8], in [9], in data set [10] and in data set [11] was greater than 50 µM in each case. Moreover, the EC50 in [6] was determined as 0.02 µM; in [12] it was 3 µM. The t1/2 in [13] is recorded as 9 min; in data set [14] it was 10 min. The values for the 50% inhibitory concentration (IC50) in data set [1], in [2] and in data set [3] were greater than 5 µM, 0.004 µM and 0.0006 µM, respectively.
With `CC(Oc1ccccc1Cl)C(=O)Nc1ccc2oc(-c3ccncc3)nc2c1` (stereo not given), the “Ratio EC50” value in [7] is 3. Moreover, the CC50 at 72 h was greater than 50 µM in data set [8], greater than 50 µM in data set [9], 12.5 µM in data set [10] and greater than 50 µM in data set [11]. The EC50 in [6] came to 0.9 µM; in [12] it was 3 µM. The 50% inhibitory concentration (IC50) is greater than 5 µM in [1], 0.05 µM in [2] and 0.019 µM in data set [3].
Compound `C[C@H](Oc1cccc2ccccc12)C(=O)Nc1ccc2oc(-c3cncs3)nc2c1` displayed a concentration giving a half-maximal response (EC50) in [6] of 0.3 µM. Moreover, the IC50 is greater than 5 µM in data set [1], 0.004 µM in data set [2] and 0.0027 µM in [3]. Further, the Kis in [4] turned out to be 0.9 nM; in [5], 1.6 nM.
Turning to `C[C@H](Nc1cccc(Cl)c1Cl)C(=O)Nc1ccc2oc(-c3ccncc3)nc2c1`, the CC50 at 72 h in data set [8], in [9], in data set [10] and in data set [11] was greater than 50 µM throughout. In addition, the t1/2 was 110 min in data set [13] and 44 min in [14]. Moreover, the figures for the 50% inhibitory concentration (IC50) in data set [1] and in [3] were greater than 5 µM and 0.0005 µM, respectively.
For the compound `COc1ccc(OC(C)C(=O)Nc2ccc3oc(-c4ccncc4)nc3c2)cc1` (stereo not given), in data set [7], the “Ratio EC50” value is greater than 50. The CC50 at 72 h in [8], in data set [9], in data set [10] and in [11] was greater than 50 µM in each case. Besides, the EC50 in [6] was 0.5 µM; in data set [12], greater than 25 µM. Further, the IC50 in data set [1] is greater than 5 µM; in data set [2], 0.034 µM; in [3] it was 0.028 µM.
Turning to `CC(Oc1cccc(Cl)c1Cl)C(=O)Nc1ccc2oc(-c3ccncc3)nc2c1` (stereo not given), the “Ratio EC50” value in [7] was found to be 40. In addition, the CC50 at 72 h in data set [8], in [9], in data set [10] and in data set [11] was greater than 50 µM throughout. In addition, the EC50 came out at 0.22 µM in [6] and 8 µM in data set [12]. In addition, the IC50 in [1] is greater than 5 µM; in [2] it was 0.011 µM; in data set [3], 0.003 µM.
`C[C@@H](C(=O)Nc1ccc2oc(-c3ccncc3)nc2c1)c1ccccc1` returned a concentration giving a half-maximal response (EC50) in data set [6] of 0.4 µM. Moreover, the t1/2 is reported as 130 min in data set [13] and 43 min in [14]. For the same compound, the IC50 in data set [1] was greater than 5 µM; in [2] it was 0.028 µM; in [3], 0.0223 µM. Moreover, the Kis came out at 40 nM in data set [4] and 100 nM in data set [5].

These data come from ChEMBL document CHEMBL2346559, “Optimization of benzoxazole-based inhibitors of Cryptosporidium parvum inosine 5'-monophosphate dehydrogenase” (J Med Chem, 2013).
